Experimental data pooled from the literature.
Compare with care: the assays were run in different laboratories.
SIRT3: NAD-dependent protein deacetylase sirtuin-3, mitochondrial (SIRT3, Homo sapiens, UniProt Q9NTG7)
PTGS1: Prostaglandin G/H synthase 1 (PTGS1, Ovis aries, UniProt P05979)
TAF1L BD2: Transcription initiation factor TFIID subunit 1-like, BD2 (TAF1L, Homo sapiens, UniProt Q8IZX4)
MAP3K9: Mitogen-activated protein kinase kinase kinase 9 (MAP3K9, Homo sapiens, UniProt P80192)

CCCCC[C@@H]1CC(=O)c2cc(Cl)cc(Br)c2O1
inhibition (SIRT3; enzyme activity, inhibitor, fluorescence; 200 µM): 3.9%

C#CCNC(=O)c1ccccc1SC(C)=O
kinact (PTGS1; enzyme activity, inhibitor): 0.000417 s⁻¹

CCCCCC1CC(=O)c2cccc(Br)c2O1 (centres unmarked)
inhibition (SIRT3; enzyme activity, inhibitor, fluorescence; 200 µM): 6.7%

Oc1cccc(Nc2nc(-c3ccc(F)cc3F)cs2)c1
inhibition (Type-2 angiotensin II receptor (AGTR2, Homo sapiens, UniProt P50052); cell-free assay; 10 µM): -5.6%

COc1cc(Cl)c(C(=O)N[C@@H](CN[C@H]2CC[C@@H](N)CC2)Cc2ccc(C#N)cc2)cc1-c1ccc(CN[C@H](C)c2ccc(C)cc2)o1
remaining activity (Transcription initiation factor TFIID subunit 1-like (TAF1L, Homo sapiens, UniProt Q8IZX4); enzyme activity, inhibitor; 1 µM): 96%

COc1cc(NC(C)=O)c(Cl)cc1C(=O)Nc1nccs1
inhibition (D(1A) dopamine receptor (DRD1, Homo sapiens, UniProt P21728); cell-free assay; 10 µM): -7.2%

CCCCCCNC(=O)c1ccccc1SC(C)=O
kinact (PTGS1; enzyme activity, inhibitor): 0.00035 s⁻¹

C[S+]([O-])c1ccc(-c2nc(-c3ccncc3)c(-c3ccc(F)cc3)[nH]2)cc1 (centres unmarked)
ΔTm (Transcription initiation factor TFIID subunit 1, BD1 (TAF1, Homo sapiens, UniProt P21675); thermal stability, DSF; 10 µM): -0.19 °C

NS(=O)(=O)c1ccc(Nc2nc(-c3ccc(F)cc3)c3ccccc3n2)cc1
remaining binding (TAF1L BD2; binding, competition with immobilised ligand; 1 µM): 77%

O=C(NCCCNc1nc(Nc2cccc(NC(=O)N3CCCC3)c2)ncc1Br)C1CCC1
remaining activity (MAP3K9; enzyme activity, inhibitor, radiometric; 1 µM): 0%

CCCCC#CCNC(=O)c1ccccc1SC(C)=O
kinact (PTGS1; enzyme activity, inhibitor): 0.000367 s⁻¹

Cc1cc2c(cc1N1C(=O)c3cccc4c(Cl)ccc(c34)C1=O)n(C)c(=O)n2C
ΔTm (Transcription initiation factor TFIID subunit 1-like, BD1 (TAF1L, Homo sapiens, UniProt Q8IZX4); thermal stability, DSF; 10 µM): -0.2 °C

Oc1ccc(-c2nc(-c3ccncc3)c(-c3ccc(F)cc3)[nH]2)cc1
ΔTm (Transcription initiation factor TFIID subunit 1, BD2 (TAF1, Homo sapiens, UniProt P21675); thermal stability, DSF; 10 µM): -0.06 °C

CCCOc1ccc(OC)c(F)c1C(=O)c1ccc(C(=O)N[C@@H]2CNC[C@H]2NC(=O)c2ccc3[nH]ncc3c2)cc1
remaining activity (Serine/threonine-protein kinase MRCK alpha (CDC42BPA, Homo sapiens, UniProt Q5VT25); enzyme activity, inhibitor; 10 µM): -3%

NS(=O)(=O)c1ccc(CNc2ccnc(Nc3cccc(CN4CCOCC4)c3)n2)cc1
remaining activity (Serine/threonine-protein kinase MARK1 (MARK1, Homo sapiens, UniProt Q9P0L2); enzyme activity, inhibitor, radiometric; 1 µM): 102%

CCCCCC1CC(=O)c2cc(C)cc(C)c2O1 (centres unmarked)
inhibition (SIRT3; enzyme activity, inhibitor, fluorescence; 200 µM): 2.4%

Nc1ncnc2occ(-c3ccc(NC(=O)Nc4cc(C(F)(F)F)ccc4F)cc3)c12
remaining signal (Mitogen-activated protein kinase kinase kinase 6 (MAP3K6, Homo sapiens, UniProt O95382); cell-free assay, inhibitor; 20 µM): 20%

Cc1cnc(Nc2ccc(OCCN3CCCC3)cc2)nc1Nc1cccc(S(=O)(=O)NC(C)(C)C)c1
ΔTm (TAF1L BD2; thermal stability, DSF; 10 µM): 0.91 °C

Cc1nn(CC(F)(F)F)cc1Nc1ncc(C2CC2)c(NCCc2c[nH]cn2)n1
remaining activity (MAP3K9; enzyme activity, inhibitor, radiometric; 1 µM): 72%

CN(C)C1CCN(CC#Cc2nn(C3CCCC3)c3nc(NCc4ccccc4)ncc23)C1 (centres unmarked)
inhibition (Activin receptor type-1B (ACVR1B, Homo sapiens, UniProt P36896); enzyme activity, inhibitor, FRET; 1 µM): 5%
